# The list is not random: actives were taken first. Their share in the collection is about 2.2%.
# MT1-MMP txn act: MT1-MMP promoter reporter activation – cell-based, luciferase luminescence, primary screen; HT1080 MT1-MMP promoter luciferase reporter, overnight; hits give high values; activation factor at 10 µM; actives 0.16% (n = 86,000);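 active = activation factor of at least 2 for MT1-MMP transcription at 10 µM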
# CD11b adhes inh: inhibitors of CD11b/CD18 adhesion to fibrinogen, primary screen, K562 cells, luminescence; Integrin beta-2 (Homo sapiens) + Integrin alpha-M (Homo sapiens), P05107+P11215; ATPlite luminescence; Mn2+ added to activate the integrin; AID 1497, 2009; actives 0.54% (n = 93,000); inhibition, % at 10 µM;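 active = primary inhibition of 50% or more at 10 µM, then 40% or more on retest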
# Calb biofilm kill: clotrimazole potentiators killing Candida biofilms, primary screen, with clotrimazole, Alamar Blue; C. albicans biofilm + clotrimazole; inhibition, % at 6 µM; actives 0.14% (n = 85,000); AID 834, 2007;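 active = inhibition above 20%; inactive = inhibition below 20%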;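 note: preformed 24 hr biofilms exposed to compound for 48 hr; 0% = biofilm without compound and 100% = blank killed by clotrimazole plus chlorhexidine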
# RORa activator: activators of orphan receptor RORA, primary screen, cell-based, luminescence | actives 1.5% (n = 65,000) | CHO-K1 Gal4-RORA LBD luciferase reporter; percent increase over mock-subtracted basal signal | activation, % at 10 µM;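 active = activation above the mean of all tested compounds plus 3 SD, cut at about 49% in these data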;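 note: 0% = DMSO-treated RORA cells and 100% = added signal equal to DMSO minus mock-transfected cells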
# Target sequence (P35398 whole entry, looked up, the tested form may be a part): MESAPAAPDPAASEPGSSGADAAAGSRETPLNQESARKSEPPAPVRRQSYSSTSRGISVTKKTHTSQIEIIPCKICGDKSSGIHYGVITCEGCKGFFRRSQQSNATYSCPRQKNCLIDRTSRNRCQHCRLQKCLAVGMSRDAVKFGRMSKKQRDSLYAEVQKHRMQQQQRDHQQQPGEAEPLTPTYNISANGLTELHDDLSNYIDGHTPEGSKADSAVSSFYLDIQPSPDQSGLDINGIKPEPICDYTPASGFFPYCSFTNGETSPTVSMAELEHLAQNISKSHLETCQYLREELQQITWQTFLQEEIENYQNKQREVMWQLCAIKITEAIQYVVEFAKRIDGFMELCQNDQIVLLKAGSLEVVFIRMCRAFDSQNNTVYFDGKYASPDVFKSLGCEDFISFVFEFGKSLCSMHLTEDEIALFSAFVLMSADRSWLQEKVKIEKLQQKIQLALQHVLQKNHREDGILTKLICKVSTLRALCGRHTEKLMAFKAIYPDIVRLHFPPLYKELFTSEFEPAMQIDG
# CD11b adhes enh: enhancers of CD11b/CD18 adhesion to fibrinogen, primary screen, K562 cells, luminescence; Integrin beta-2 (Homo sapiens) + Integrin alpha-M (Homo sapiens), P05107+P11215; actives 0.07% (n = 93,000); AID 1499, 2009; activation, % at 10 µM; ATPlite luminescence;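 active = 10 µM primary screen giving 50% or more activity, confirmed by 40% or more on retest at that dose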
# SF-1 act: activators of human SF-1, primary screen, cell-based, CHO-K1, Gal4-SF-1 LBD, luciferase luminescence | activation, % at 10 µM | Steroidogenic factor 1 (Homo sapiens), Q13285 | CHO-K1 Gal4-SF-1 LBD luciferase reporter; % increase over DMSO SF-1-specific signal | actives 1.9% (n = 65,000);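 active = activation above the mean activation of all tested compounds plus 3 SD, cut at about 50% in these data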
#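 Material: CHO-K1 cells with Gal4–hSF-1 LBD chimera plus Gal4-driven luciferase / Input: 4,000 CHO-K1 cells per well / Incubation: compound exposure 20 h at 37 °C / Signal: luminescence read 15 min after SteadyLite luciferase reagent, after room-temperature equilibration / Read-out: percent activation versus DMSO / Benchmarks: DMSO negative control and −SF1 background wells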
# * hit, by the source's call; nt = no result shown.
SMILES,MT1-MMP txn act,CD11b adhes inh,Calb biofilm kill,RORa activator,CD11b adhes enh,SF-1 act
CCOC(=O)C1CCCN(c2ncnc3c2cnn3-c2ccc(Cl)cc2)C1 (stereo not given),0.7,11.0,-2.7,14.2,-5.7,16.1
CCOC(=O)C1=C(C)N(CCCC(=O)O)C(=O)NC1c1ccccc1OC(=O)c1cccs1 (stereo not given),1.1,nt,nt,nt,nt,nt
CN(C)c1ccc(CNC(=O)[C@@]2(C)C=C[C@@H](Cc3ccccc3)N2C)cc1,1,nt,nt,nt,nt,nt
CCOC(=O)C1=C(Cc2ccc(OC)cc2)C(=O)c2ccccc2C1=O,1.1,98.1,2.3,nt,-8.4,nt
O=C(CCSCc1ccccc1Cl)N1CCN(c2cccc(Cl)c2)CC1,1.2,nt,9.6,nt,nt,nt
COc1cccc(-c2nc(-c3ccc(NC(=O)c4cccnc4)cc3)no2)c1,1.3,-12.5,1.8,51.3*,9.0,54.6*
COc1ccc2nc(NC(=O)CSc3nnc(-c4ccoc4C)n3C)sc2c1,1.5,-0.1,6.8,107.4*,-1.7,-6.8
Cc1cccc(Cn2c(=O)n(CCCC(=O)NCc3ccco3)c(=O)c3ccccc32)c1,1.1,nt,3.3,54.6*,nt,33.6
Cc1occc1-c1nnc(SCC(=O)Nc2nc(C(C)(C)C)cs2)o1,1.1,-2.2,-0.3,nt,-1.1,nt
CCC1CCCCN1c1nc2c(c(=O)n(C)c(=O)n2C)n1CCSc1nc2ccccc2o1 (stereo not given),1.1,nt,nt,-24.2,nt,-1.7
Cc1ccc(NC(=O)c2cc(-n3cnnc3)ccc2Cl)cc1,1.2,nt,0.0,nt,nt,nt
c1ccc2c(c1)Cc1cc(CN3CCOCC3)ccc1-2,1.3,5.0,7.8,67.7*,2.8,28.4
COc1ccc(Cn2c(C3CC3)nc3ccc(NC(=O)c4ccco4)cc3c2=O)cc1,1.6,-2.9,2.1,43.8,2.6,59.2*
c1coc(CNc2nc3nonc3nc2NCc2ccco2)c1,1,61.8*,10.8,-4.4,-3.4,-12.1
COc1ccc(CC(=O)NCCN2CCCC2)cc1,2.4*,nt,5.2,nt,nt,nt
Cc1cc(NC(=O)c2oc3ccccc3c2C)ccc1-n1cnnn1,1.6,-8.0,11.2,86.0*,2.2,8.6
CCOC(=O)N1CCN(C(=O)C2CCCN(c3nc4ccc(OCC)cc4s3)C2)CC1 (stereo not given),1.2,2.9,-0.2,33.7,-1.9,-11.7
COC(=O)CNc1c(-c2ccccn2)nc2ccc(Br)cn12,0.5,0.1,nt,59.8*,-2.6,69.3*
CCCC1(C)Nc2ccccc2-c2nc3ccccc3n21 (stereo not given),1.6,15.5,0.6,nt,-1.8,nt
COc1ccc(N(C)S(=O)(=O)c2cccc3cccnc23)c(OC)c1,1.3,-2.1,5.4,12.7,53.5*,14.9
Cn1c(C(=O)Nc2ccccc2)cc2sccc21,2.2*,nt,1.0,nt,nt,nt
COC(=O)c1c(NS(=O)(=O)c2ccc3ccccc3c2)sc2c1CCCC2,1.1,51.7*,nt,nt,-0.2,nt
Oc1cc(NCc2cccnc2)ccc1-c1nc2ccccc2o1,1.7,nt,4.2,61.1*,nt,37.9
COc1ccccc1-n1cnnc1SC(C)C(=O)Nc1cccc([N+](=O)[O-])c1 (stereo not given),nt,10.8,nt,nt,4.6,nt
C/C(N)=C(/C#N)C(=O)COC(=O)CC12CC3CC(CC(C3)C1)C2,1.1,3.1,-2.2,nt,-3.8,nt
SMILES,MT1-MMP txn act,CD11b adhes inh,Calb biofilm kill,RORa activator,CD11b adhes enh,SF-1 act
COc1ccc(/C=N/NC(=O)CSCC(=O)Nc2ccccc2)cc1OC,nt,11.3,nt,nt,0.6,nt
Cn1c(NC(=O)CCC2CCCCC2)cc(=O)n(C)c1=O,1.5,11.6,6.7,38.1,2.8,91.6*
O=C1CN(C(=O)OCc2ccccc2)c2ccccc2N1,1.4,-18.3,14.3,51.1*,4.8,47.4
Cc1nc(N)sc1-c1csc(Nc2ccccn2)n1,1.4,-10.9,5.4,57.1*,11.7,30.8
Cc1ccc(S(=O)(=O)N(C)c2ccc(C(=O)N3CCN(Cc4ccc5c(c4)OCO5)CC3)cc2)cc1,1,60.7*,5.4,nt,-9.1,nt
OCCN1CCN(C(c2cccs2)c2ccc3cccnc3c2O)CC1 (stereo not given),0.9,-10.4,14.8,-10.8,5.0,19.5
CC1=C(C(=O)OCC(C)C)C(c2cccs2)NC(=S)N1 (stereo not given),nt,0.9,nt,nt,-1.9,nt
CN(C)S(=O)(=O)c1ccc(NC(=O)C2CC3C=CC2C3)cc1 (stereo not given),nt,6.5,nt,nt,5.5,nt
Clc1ccc(-c2nnc(-c3ccccc3)c(N3CCSCC3)n2)cc1,nt,1.8,nt,nt,5.5,nt
COc1ccccc1Nc1ncnc2nc[nH]c12,nt,3.0,nt,nt,-6.6,nt
COC(=O)c1ccc(NC(=O)c2cc3sccc3n2C)cc1,1.2,nt,2.7,nt,nt,nt
COC(=O)c1ccc2c(c1)C(C)(C)C(/C=C/c1ccc(OC)c(OC)c1OC)=[N+]2C,0.4,107.4*,8.4,nt,-7.4,nt
N#C/C(=N\Nc1ccc(Cl)cc1)C(=O)c1ccccc1,nt,94.3*,nt,nt,-7.6,nt
CCNc1nc(CSc2ccccc2)nc2sc(C)c(C)c12,nt,24.4,nt,nt,0.4,nt
CCC1=NN2C(=N)/C(=C\c3ccc(SCc4ccco4)o3)C(=O)N=C2S1,1.2,9.7,2.3,nt,-1.3,nt
CCc1cc2c(=O)c(-c3cscn3)coc2cc1OC,1.5,2.6,5.3,51.5*,-3.4,38.6
Cc1cc2n(n1)C(c1ccccc1)Nc1ccccc1-2 (stereo not given),1,2.8,6.5,-18.0,6.7,7.5
CCOC(=O)Nc1ccccc1C(=O)N1CCOCC1,1.1,-4.3,8.6,-0.8,-1.4,4.2
CCC(=NC(C)c1ccccc1)c1c(O)n(C)c(=O)n(C)c1=O (stereo not given),0.9,70.6*,9.6,-24.4,-5.3,-28.0
COc1cc(NC(=O)c2cc3sccc3n2C)cc(OC)c1,2.1*,-3.8,1.9,61.0*,-0.8,106.5*
CCC(=O)Nc1ccc2nc(C3CC3)n(Cc3ccccc3)c(=O)c2c1,1.5,-8.8,1.9,23.6,-2.8,62.7*
CCOc1ccc(Nc2cc(C)nc(N3CCOCC3)n2)cc1,1.2,-12.8,1.7,-1.0,-2.0,6.2
CCCC(=O)Nc1ccc(NC(=O)c2ccccn2)cn1,0.9,1.2,3.8,89.1*,-3.3,27.4
CCCCNS(=O)(=O)c1ccc2nc(SCC(=O)Nc3sccc3C#N)[nH]c2c1,1,102.2*,5.3,26.0,-8.5,-0.8
COC(=O)[C@@]1(Cc2ccc(OC)cc2)[C@H]2c3cc(C(=O)N(C)C)n(CCN4CCNC4=O)c3C[C@H]2CN1C(=O)c1ccccc1,1.1,nt,nt,nt,nt,nt
CCN(CC)C(=S)NC(=O)c1ccc(Cl)cc1Cl,nt,2.5,nt,nt,-4.2,nt
Cn1cccc1CNC(=O)Nc1ccc(Cl)c(Cl)c1,1.7,nt,3.8,59.6*,nt,66.4*
O=C(O)c1ccccc1NCN1C(=O)C2CC=C(Cl)CC2C1=O (stereo not given),1.1,0.3,3.2,0.7,-2.7,2.2

# Screening data deposited in PubChem by several laboratories.
